An excerpt weighted towards active compounds, which were near 0.55% of everything screened.
V1R ag counter: agonists of human V1a receptor, primary screen, counter-screen for OXTR agonist project, fluorescence, CHO-V1R cells; AID 2797, 2010; activation, % at 3 µM; actives 0.25% (n = 320,000); Fluo-8 calcium fluorescence, agonist mode; 0% DMSO, 100% 3 nM vasopressin;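 active = activation above the mean activation of all tested compounds plus 3 SD, per screening run, cut at about 20% in these data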;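 also: signal is peak over basal fluorescence ratio across a 100 second FLIPR read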
zfTRPN1 agonist: zebrafish TRPN1 channel agonists, primary screen, cell-based, HEK293, calcium fluorescence; actives 0.18% (n = 220,000); HEK293 zebrafish TRPN1-YFP, Fluo-8 calcium fluorescence; 100% = response to 87 µM carbachol; activation, % at 3 µM;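 active = activation above its plate's cutoff, the mean activation of test wells on that plate plus 3 SD, cut at about 19% in these data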;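 also: 0% = DMSO alone and 100% = 87 µM carbachol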
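Material: zebrafish TRPN1-YFP in HEK293 cells. Doses: one dose of 3 µM, 0.3% DMSO. Incubation: dye 1 h 37 °C plus 30 min RT. Measured by: intracellular calcium fluorescence with Fluo-8.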
OXTR agonist: human OXTR agonists, primary screen, fluorescence, CHO-OTR cells, Fluo-8 calcium | activation, % at 3 µM | Fluo-8 calcium fluorescence; normalized: DMSO 0%, oxytocin 100% | AID 2435, 2010 | actives 0.32% (n = 320,000);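 active = activation above the mean of all tested compounds plus 3 SD, cutoff set per screening run, cut at about 20% in these data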;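 also: peak over basal fluorescence ratio from a 100 s FLIPR kinetic read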
OXTR potentiate: human OXTR potentiators, primary screen, fluorescence, CHO-OTR cells, Fluo-8 calcium. activation, % at 3 µM. AID 2445, 2010. actives 0.061% (n = 320,000). Oxytocin receptor (Homo sapiens), P30559. Fluo-8 calcium fluorescence, potentiator mode; 0% = oxytocin EC15, 100% = EC100;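 active = activation above that plate's cutoff, the mean activation of tested compounds plus 3 SD, cut at about 6.6% in these data, passing the limit was not always enough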;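 also: 100% uses oxytocin at 75 nM as the full agonist control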
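System: human OTR in CHO cells; Also added: sub-maximal oxytocin, roughly EC15; Timing: compound 6 min at room temperature before oxytocin, 100 s read; Technique: Fluo-8 intracellular calcium fluorescence, ex 470-495, em 515-575 nm; Controls: oxytocin EC15 low and EC100 high; Replication: singlicate.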
TRPML3 agonist: human TRPML3 channel agonists, primary screen, cell-based, HEK293 TRPML3-YFP, Fluo-8 calcium fluorescence, 3 µM; Mucolipin-3 (Homo sapiens), Q8TDD5; 100% = the carbachol control signal; activation, % at 3 µM; actives 0.29% (n = 220,000);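 active = activation above its plate's cutoff, the mean activation of the plate's test wells plus 3 SD, cut at about 12% in these data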;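 also: 0% = DMSO only wells and 100% = carbachol wells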
Target sequence (Q8TDD5 whole entry, looked up): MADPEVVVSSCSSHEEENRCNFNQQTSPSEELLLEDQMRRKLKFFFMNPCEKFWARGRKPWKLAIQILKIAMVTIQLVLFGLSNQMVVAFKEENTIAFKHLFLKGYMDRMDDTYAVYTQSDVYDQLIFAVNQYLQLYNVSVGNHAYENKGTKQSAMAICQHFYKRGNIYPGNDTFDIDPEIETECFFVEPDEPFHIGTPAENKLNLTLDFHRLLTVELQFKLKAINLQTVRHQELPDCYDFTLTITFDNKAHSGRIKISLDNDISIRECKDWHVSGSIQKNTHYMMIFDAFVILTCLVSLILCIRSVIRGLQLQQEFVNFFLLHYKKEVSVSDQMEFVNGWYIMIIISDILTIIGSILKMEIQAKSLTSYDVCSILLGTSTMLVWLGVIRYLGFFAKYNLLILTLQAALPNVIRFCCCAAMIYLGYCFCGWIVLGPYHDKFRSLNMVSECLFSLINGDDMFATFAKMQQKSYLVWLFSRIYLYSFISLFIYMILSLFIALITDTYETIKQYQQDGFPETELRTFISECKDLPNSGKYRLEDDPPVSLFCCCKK
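system = HEK293 cells stably carrying human TRPML3-YFP | doses = one concentration, 3 µM nominal, 0.3% DMSO | timing = dye loading 1 h 37 °C then 30 min ambient, 125 s read | detection = Fluo-8 calcium dye fluorescence, ex 470-495, em 515-575 nm | benchmarks = high control carbachol 87 µM, low control DMSO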
TRPN1 ag 2: zebrafish TRPN1 channel agonists, counter-screen for TRPML3 agonist project, cell-based, HEK293 TRPN1-YFP, Fluo-8 calcium; actives 10% (n = 310); shares compounds with TRPML3 agonist; Fluo-8 calcium fluorescence; scaled: carbachol wells 100%, DMSO wells 0%; activation, % at 3 µM;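 active = mean activation over replicates above a set limit taken from the earlier TRPN1 channel primary screen, cut at about 19% in these data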;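 also: 100% = carbachol and 0% = 0.3% DMSO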
TRPML3 confirm: human TRPML3 channel agonists, confirmation, cell-based, HEK293 TRPML3-YFP, Fluo-8 calcium, triplicate; shares compounds with TRPML3 agonist; Fluo-8 calcium fluorescence; 100% set by carbachol, 0% by DMSO; activation, % at 3 µM; actives 80% (n = 310);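 active = activation above a set limit derived from the earlier primary screen, cut at about 12% in these data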
* = called active by the depositor; . = no result shown.

SMILES	V1R ag counter	zfTRPN1 agonist	OXTR agonist	OXTR potentiate	TRPML3 agonist	others
C=CCn1c(SCC)nc(O)cc1=O	60*	1	29*	-5	1
COc1ccccc1C1(CC(=O)N2CCCCC2)CCOC(C(C)C)C1 (stereo not drawn)	-2	0	-2	-3	14*	TRPN1 ag 2=-1;TRPML3 confirm=11
CCc1nnc(NC(=O)COc2ccc(N(C)S(=O)(=O)c3ccc(C)cc3)cc2)s1	.	1	.	.	23*	TRPN1 ag 2=2;TRPML3 confirm=63*
Cc1ccc(S(=O)(=O)N(C)CC(=O)O/N=C(\N)c2cccc([N+](=O)[O-])c2)cc1	5	-1	3	-21	62*	TRPN1 ag 2=0;TRPML3 confirm=48*
O=C1C(Cl)=C(N2CCN(Cc3ccccc3)CC2)C(=O)N1Cc1ccccc1	1	0	0	-2	20*	TRPN1 ag 2=0;TRPML3 confirm=25*
Cc1cc2nc(/N=C(\N)NC(=O)N3c4ccccc4Sc4ccccc43)nc(C)c2cc1C	1	1	0	-6	1
O=C(O)c1ccc(S(=O)(=O)Nc2ccc(O)c(Sc3nc4ccccc4s3)c2)cc1	1	0	1	-6	1
Cc1ccc(C(C)C)cc1S(=O)(=O)NC1CC(C)(C)NC(C)(C)C1	0	.	1	-3	.
CCN(CC)S(=O)(=O)c1ccc(C(=O)Nc2nnc(-c3ccco3)o2)cc1	-1	-1	-1	-1	-1
COC(=O)c1ccc(N2CCN(C)CC2)c(NC(=O)COc2cccc(C)c2)c1	1	.	-1	-11	.
Cc1ccc(OCC(=O)NCCCNC(=O)c2ccc(C)nc2)cc1	1	.	0	-4	.
Cc1cccc(OCCNc2cc(N3CCN(C)CC3)ccc2[N+](=O)[O-])c1	6	0	4	2	1
Cc1nc(SCC(=O)NCCN2C(=O)CSC2=O)nc(C)c1C	1	.	2	0	.
Cc1ccc(C(=O)NCCOc2ccc(Cl)cc2)cc1	-2	.	-1	6	.
CN(c1ccccc1)S(=O)(=O)c1cc(Cl)ccc1Cl	-2	-2	-1	0	49*	TRPN1 ag 2=-3;TRPML3 confirm=67*
O=S(=O)(Nc1ccc(F)cc1)c1ccc(S(=O)(=O)N2CCOCC2)cc1	22*	.	27*	-12	.
Cc1ccc(Cl)cc1NC(=O)CC(O)(C(F)(F)F)C(F)(F)F	8	20*	12	-12	13*
O=C(c1ccc(NS(=O)(=O)c2ccc(F)cc2)cc1)N1CCCCC1	2	.	1	-13	.
CCOc1ccc(CCNC(=O)CSCC(=O)Nc2ccc(OC)cc2)cc1OCC	0	.	-1	-4	.
Cc1ccc(C(=O)N2CCN(c3cccc(C)c3C)CC2)cc1S(=O)(=O)N1CCOCC1	4	.	-1	-4	.
COc1cc(/C=C2\SC(=S)N(C(Cc3ccccc3)C(=O)O)C2=O)ccc1O (stereo not drawn)	30*	22*	28*	-8	12*
CN(Cc1ccccc1)C(=O)COC(=O)CCN1C(=O)C2CC=CCC2C1=O (stereo not drawn)	1	.	1	0	.
O=C(c1ccccc1F)N(NC(=O)C(O)(c1ccccc1)c1ccccc1)c1ccccc1	-1	-3	-2	-8	18*	TRPN1 ag 2=-2;TRPML3 confirm=30*
Cc1cc(C)nc(/N=C(\N)Nc2ccc(S(=O)(=O)O)cc2)n1	.	1	.	.	1
COC(=O)c1ccc(NC(=S)NC(=O)c2cc(-c3ccccc3)nc3ccccc23)cc1	1	0	1	-8	1
SMILES	V1R ag counter	zfTRPN1 agonist	OXTR agonist	OXTR potentiate	TRPML3 agonist	others
COc1ccc(Br)cc1S(=O)(=O)NCCc1cccs1	1	.	0	-6	.
COc1ccc(NC(C)(C)c2nnnn2-c2c(C)cccc2C)cc1	-1	-1	-2	-10	21*	TRPN1 ag 2=2;TRPML3 confirm=10
COc1cc(C)nc(N(C)S(=O)(=O)c2ccccc2Cl)n1	1	3	0	-1	28*	TRPN1 ag 2=4;TRPML3 confirm=67*
CN(c1ccccc1)S(=O)(=O)c1cccc(Cl)c1Cl	-1	-2	0	-3	53*	TRPN1 ag 2=-4;TRPML3 confirm=40*
COc1ccc(C2SCCN2C(=S)Nc2ccc(Cl)cc2)cc1 (stereo not drawn)	9	1	15	-13	0
COc1ccc(CCNC(=O)COc2ccc(N(C)S(=O)(=O)c3ccc(Cl)cc3)cc2)cc1	.	2	.	.	44*	TRPN1 ag 2=3;TRPML3 confirm=41*
COc1cc(C)nc(N(Cc2ccccc2)S(=O)(=O)c2ccc(C)cc2)n1	0	1	1	-6	27*	TRPN1 ag 2=0;TRPML3 confirm=50*
Cc1ccc(CNC(=O)c2cccnc2Sc2cccc(Cl)c2)cc1	16	10	19	-17	3
COc1ccc(S(=O)(=O)Nc2ccc(C)cc2)cc1N(C)S(=O)(=O)c1ccc(Cl)cc1	0	1	-1	-4	61*	TRPN1 ag 2=-1;TRPML3 confirm=32*
COc1ccc(S(=O)(=O)N2CCCCCC2)cc1C(=O)OCc1c(C)noc1C	0	3	-1	-6	30*	TRPN1 ag 2=2;TRPML3 confirm=14*
Cc1ccc(S(=O)(=O)NC2CCCCC2)c2nsnc12	0	-1	-2	-7	11*	TRPN1 ag 2=0;TRPML3 confirm=12*
COc1ccccc1NS(=O)(=O)c1cc(C(=O)NCCC(C)C)ccc1F	1	9	0	-6	17*	TRPN1 ag 2=22*;TRPML3 confirm=35*
CCOCCCNc1nc2c(C)cccn2c(=O)c1/C=C1\SC(=S)N(C(C)CC)C1=O (stereo not drawn)	6	20*	13	-13	8
O=C(CNCc1ccc(Cl)cc1)Nc1ccc(C(=O)N2CCCCC2)cc1	5	.	5	-2	.
O=C(c1ccccc1)c1ccc(O)cc1O	30*	18	24*	-7	18*	TRPN1 ag 2=11;TRPML3 confirm=8
CCOc1cc(/C=N/NC(=O)C(N)=O)cc(Br)c1O	0	0	0	0	0
COCCN(CC(=O)Nc1cccc(C)c1C)C(=O)c1oc2c(Cl)cccc2c1C	1	.	-2	-11	.
O=C(COc1ccccc1C(=O)O)Nc1nc2ccc([N+](=O)[O-])cc2s1	10	17	15	-30	14*	TRPN1 ag 2=22*;TRPML3 confirm=8

Bioassay records (PubChem)
